Screens as filed in PubChem.
UCH37 inh: inhibitors of human deubiquitinating enzyme UCH37; AID 588478; inhibition, % (test concentration not listed); Q9Y5K5; purified proteasome/UCH37, Ub-AMC cleavage fluorescence; 330,000 tested, 0.33% active;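 active = mean inhibition over replicate wells above about 20%, limit read from the data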;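 also: 0% = compound-free wells with enzyme and 100% = wells lacking proteasome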
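system = Proteasome-associated human UCH37 deubiquitinase | amount = 0.15 nM proteasome as dispensed | medium = pH 7.4 Tris-HCl (50 mM) with ovalbumin, ATP-MgCl2, DTT | incubation = 30 min preincubation with enzyme, 25 min cleavage at room temperature | detection = AMC fluorescence 355/460 nm | read-out basis = percent inhibition | controls = no-proteasome and no-compound wells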
UBC13 polyUb: blocks human UBC13 polyubiquitin chain formation; TR-FRET; inhibition, % at 20 µM; 330,000 tested, 0.47% active; in the data active = inhibition above about 45%, passing the limit was not always enough
Target sequence (P61088 whole entry, looked up): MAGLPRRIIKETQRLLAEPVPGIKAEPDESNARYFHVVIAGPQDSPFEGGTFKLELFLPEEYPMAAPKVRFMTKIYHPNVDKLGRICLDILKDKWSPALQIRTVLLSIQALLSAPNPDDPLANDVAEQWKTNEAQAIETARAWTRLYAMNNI
PREPL inh: inhibitors of human prolyl oligopeptidase-like enzyme PREPL | Q4J6C6 | recombinant PREPL, fluorescence polarization activity-based probe | inhibition, % at 5.96 µM | 320,000 tested, 0.68% active | AID 2751; in the data active = inhibition above about 43%;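 also: 0% = enzyme with DMSO and 100% = wells lacking enzyme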
CTSL1 counter: cathepsin L1 inhibition, PFM18AAP counter-screen; recombinant F. hepatica cathepsin L1, Z-Leu-Arg-MCA fluorescence; inhibition, % at 5.96 µM; 300,000 tested, 0.49% active;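 active = inhibition above the mean of all tested compounds plus 3 SD, set per screening campaign, cut at about 17% in these data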;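 also: 0% = plate median of test compound wells and 100% = 1 µM Z-Phe-Ala-diazomethylketone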
PP5 inh: blocks human protein phosphatase 5 activity; purified PP5c, OMFP substrate fluorescence; P53041; AID 1987; inhibition, % at 6.7 µM; 320,000 tested, 0.18% active;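 active = inhibition above the campaign's mean inhibition across all tested compounds plus 3 SD, cut at about 9.5% in these data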;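 also: 0% = DMSO only and 100% = 100 µM cantharidin control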
PP1 counter: blocks human PP1-alpha phosphatase, a PP5 counter-screen | 320,000 tested, 0.9% active | inhibition, % at 6.7 µM | purified PP1alpha, OMFP fluorescence;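 active = inhibition above the mean inhibition of all tested compounds plus 3 SD, computed separately for each screening campaign, cut at about 15% in these data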
Target sequence (P62136 whole entry, looked up): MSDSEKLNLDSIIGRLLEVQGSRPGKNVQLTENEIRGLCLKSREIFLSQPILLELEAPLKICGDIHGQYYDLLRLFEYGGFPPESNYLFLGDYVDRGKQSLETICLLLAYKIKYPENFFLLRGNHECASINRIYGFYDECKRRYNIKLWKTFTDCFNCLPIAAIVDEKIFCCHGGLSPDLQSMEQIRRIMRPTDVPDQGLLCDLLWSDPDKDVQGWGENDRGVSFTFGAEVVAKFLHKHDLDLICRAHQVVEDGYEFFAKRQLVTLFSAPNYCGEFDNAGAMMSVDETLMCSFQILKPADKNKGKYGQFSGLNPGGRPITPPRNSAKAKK
Numbers without * were called inactive; . = no result shown. Only some compounds are listed: those with a hit (about 2.3% of all), similar ones and a draw of the others.

SMILES | UCH37 inh | UBC13 polyUb | PREPL inh | CTSL1 counter | PP5 inh | PP1 counter
CCOC(=O)c1cccc(NC(=O)/C(=C\c2ccccc2)NC(=O)c2ccccc2Cl)c1 | -4 | 0 | 4 | 2 | 2 | 17*
CN1CCN(c2ccc(NC(=O)c3ccc4ccccc4c3)cc2)CC1 | . | 7 | 23 | -1 | -6 | -3
C#CCOCCOCCOCCNc1nc(N2CCN(C(=O)[C@H](CCCCN)n3cc([C@@H](N)CO)nn3)CC2)nc(N2CCN(C(=O)[C@H](Cc3cc4ccccc4[nH]3)n3cc([C@@H](N)CO)nn3)CC2)n1 | 1 | 110* | 34 | -1 | 6 | 1
C#Cc1ccc([C@H]2C=C(C(=O)N3CCN(Cc4ccc5c(c4)OCO5)CC3)O[C@@H](OCC)[C@@H]2CCCO)cc1 | 5 | 0 | 19 | 2 | 5 | 0
CCOc1cccc(C(=O)N2CCCCC2c2cccnc2)c1 (stereo not given) | 5 | -3 | -1 | -2 | 1 | 16*
CCN=C1NN=C(c2ccc(C)cc2)CS1 | 6 | 2 | -21 | 0 | 0 | 1
C#CCOCCOCCOCCNc1nc(N2CCOCC2)nc(N2CCN(C(=O)[C@H](CCC(=O)O)n3cc(C(N)Cc4ccc(O)cc4)nn3)CC2)n1 (stereo not given in full) | -1 | -13 | -7 | -6 | 2 | -1
O=C(NCc1ccc2c(c1)OCO2)c1ccc(COc2cccc(Cl)c2)o1 | 5 | -6 | -11 | 22* | 4 | 8
Nc1ccc(N2CCCCC2)c2nonc12 | 21* | -93 | 12 | 79* | 11* | 17*
COc1cc(-c2nc3cc(C)ccn3c2NC2CCCCC2)ccc1-c1ccc(C(C)=O)cc1 | -23 | -31 | 10 | 3 | 2 | 18*
COc1ccc(C(=O)/C=C/c2ccccc2)c(O)c1 | 7 | 10 | -7 | 22* | 5 | -1
CCc1cc(C(=O)NNC(=O)CCl)sc1C | 6 | 4 | -4 | 90* | 0 | -3
CC[C@H](C)[C@@H]1NC(=O)c2cc([N+](=O)[O-])cc(I)c2NCC[C@@H](C(N)=O)NC(=O)[C@H](CCCN=C(N)N)NC1=O | 0 | 23 | 25 | -2 | -1 | 1
C=CCN1C(=O)C(Cc2ccc(OC)cc2)SC1=NN=Cc1ccco1 (stereo not given) | 5 | . | . | . | . | .
CCc1cc(C(=O)O)c(NC(=O)/C=C/c2ccc(OC)c(OC)c2)s1 | 24* | -12 | 9 | 0 | -1 | -2
COc1cccc(C=Nn2nnnc2N)c1O | 4 | . | . | . | . | .
Nc1ccc(N2CCCCC2)cc1N1CCCCC1 | 3 | -13 | 38 | -3 | 3 | -4
CCOc1ccc(N2C(=O)C(Cl)=C(Nc3ccccc3O)C2=O)cc1 | 5 | -9 | 15 | 17* | 3 | 2
Cc1cccn2c(=O)c(/C=C(\C#N)C(=O)NC3CCS(=O)(=O)C3)c(N3CCC(C)CC3)nc12 (stereo not given) | -4 | -4 | -5 | 17* | 3 | 2
O=C1C2C3C=CC(C4CC34)C2C(=O)N1N=Cc1ccc(-c2ccccc2[N+](=O)[O-])o1 (stereo not given) | 6 | . | . | . | . | .
CCOC(=O)/C=C/C(=O)Nc1cccc([N+](=O)[O-])c1 | 8 | -3 | 6 | 18* | -1 | -1
S=C(NCCc1ccccc1)NC1CCCCCC1 | 1 | -1 | 4 | 2 | 2 | -1
Cc1ccc(Oc2nnc(-c3cccs3)c3ccccc23)cc1 | -1 | -2 | 12 | 1 | 2 | 0
CC(=O)N1c2ccc3ccccc3c2C2C=CCC2C1c1ccc(Br)cc1 (stereo not given) | . | . | 3 | -2 | 2 | 0
COc1cc(C=NNC(=O)C2COc3ccccc3O2)ccc1O (stereo not given) | -4 | . | . | . | . | .
SMILES | UCH37 inh | UBC13 polyUb | PREPL inh | CTSL1 counter | PP5 inh | PP1 counter
COc1ccccc1CN(C(=O)CCl)C(C(=O)NC1CCCCC1)c1ccncc1 (stereo not given) | 4 | . | 35 | 12 | 4 | 17*
COC(=O)C1Cc2ccccc2CN1C(=O)CCl (stereo not given) | 3 | -8 | -4 | 48* | -2 | -3
C=CCOc1ccc2cccc(C=NNC(=O)c3cc4cc([N+](=O)[O-])ccc4s3)c2c1 | 6 | . | . | . | . | .
Oc1oc(-c2ccccc2)nc1C=NCc1ccncc1 | 16 | -19 | 1 | 36* | 1 | -3
CCOC(=O)c1c(C)n(C)c2ccc(OC(=O)c3ccc([N+](=O)[O-])cc3)cc12 | 3 | -7 | 22 | -2 | 1 | 0
O=C(/C=C/c1ccccc1)NCC(=O)NN=Cc1cccs1 | 3 | . | . | . | . | .
O=c1c2c3c(sc2nc(N2CCNCC2)n1-c1cccc(Cl)c1)CCCCC3 | . | 28 | 20 | -2 | 1 | 15*
CC(C)(C)c1[nH]nc2c1C(c1ccc(OC(=O)c3ccco3)cc1)C(C#N)=C(N)O2 (stereo not given) | 4 | 14 | 71* | -22 | 3 | 2
